According to the array DNA melting data of Ke et al. (doi:10.1101/2024.01.08.574731):

How the values were obtained:
[1] = folding enthalpy; higher = less favourable; fluorescence melt of hairpins on a sequencing array, two-state fit; settings: sodium 0.088 M
In short: (§1)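 With Cy3 and quencher oligos annealed, library hairpins on a sequenced MiSeq flow cell were imaged for Cy3 fluorescence in 50 mM Na-HEPES pH 8.0, 25 mM NaCl, in 2.5 °C steps up to 60 °C. Melting temperature and folding enthalpy were derived from bootstrapped two-state fits of signals normalised to pre-quench Cy3 and to control constructs. Four replicates were combined by inverse variance, with fitted temperatures raised by 9.35 °C to match UV melts.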

[2] = melting temperature; fluorescence melt of hairpins on a sequencing array, two-state fit, raised by 9.35 °C to match UV melts; settings: sodium 0.088 M
In short: as §1

Row | Sequence | folding enthalpy [1] | Tm [2]
1 | GGCAAAACGAAAGTTGCC (((..(((....)))))) | -161 kJ/mol | 52.7 °C
2 | GGCAAAGCGAAAGCTGCC (((..(((....)))))) | -131 kJ/mol | 58.5 °C
3 | GGCAAAGGAAACTTTACC ((.((((....)))).)) | -115 kJ/mol | 30.1 °C
4 | GGCAAAGGAAACTTTGCC (((((((....))))))) | -170 kJ/mol | 62.7 °C
5 | GGCAACCCGAAAGGGGCC (((..(((....)))))) | -99.5 kJ/mol | 55.4 °C
6 | GGCAACCGAAAGGTAGCC (((.(((....))).))) | -140 kJ/mol | 62.4 °C
7 | GGCAACGAAAGTTCGCC ((((((....))).))) | -95.7 kJ/mol | 51.6 °C
8 | GGCAACGAAAGTTCGGCC ((((((....)))..))) | -105 kJ/mol | 44.4 °C
9 | GGCAACGAAAGTTGCGCC ((((((....)))..))) | -33.2 kJ/mol | 59.2 °C
10 | GGCAACGGAAACATTGCC (((((.(....).))))) | -132 kJ/mol | 45.1 °C
11 | GGCAACGGAAACGTTGTC (.(((((....))))).) | -164 kJ/mol | 55.9 °C
12 | GGCAACTCGAAAGAGGCC (((..(((....)))))) | -95 kJ/mol | 48.8 °C
13 | GGCAAGGGAAACCCTGCC ((((.((....)).)))) | -162 kJ/mol | 53.2 °C
14 | GGCAAGGGAAACTTTGCC (((((.(....).))))) | -158 kJ/mol | 50.1 °C
15 | GGCAAGTCGAAAGACGCC (((..(((....)))))) | -76.1 kJ/mol | 53.1 °C
16 | GGCAATCCGAAAGGAGCC (((..(((....)))))) | -97.9 kJ/mol | 46.9 °C
17 | GGCAATGAAAATTGCC ((((((....)))))) | -157 kJ/mol | 61.4 °C
18 | GGCAATGGAAACATCGCC (((.(((....))).))) | -145 kJ/mol | 45.5 °C
19 | GGCAATGGAAACATTGTC (.(((((....))))).) | -140 kJ/mol | 48.4 °C
20 | GGCAATTCGAAAGAAGCC (((..(((....)))))) | -103 kJ/mol | 37.8 °C
21 | GGCACAACGAAAGTTGCC (((..(((....)))))) | -68.7 kJ/mol | 44.2 °C
22 | GGCACACCGAAAGGTGCC (((..(((....)))))) | -59.7 kJ/mol | 52.8 °C
23 | GGCACAGGAAACTGCGCC (((.(((....))).))) | -213 kJ/mol | 55.8 °C

Row | Sequence | folding enthalpy [1] | Tm [2]
24 | GGCACATCGAAAGATGCC (((..(((....)))))) | -61.4 kJ/mol | 42.8 °C
25 | GGCACCGAAAGGTCGGCC ((((((....)))..))) | -91.3 kJ/mol | 49.9 °C
26 | GGCACCGAAAGGTCTGCC ((((((....)))..))) | -93 kJ/mol | 48.4 °C
27 | GGCACCGAAAGGTGTGCC ((((((....)))..))) | -68.1 kJ/mol | 55.4 °C
28 | GGCACCGAAAGGTTTGCC ((((((....)))..))) | -94.4 kJ/mol | 50.6 °C
29 | GGCACCGGAAACGATGCC ((((.((....)).)))) | -181 kJ/mol | 52.9 °C
30 | GGCACCGGAAACGGTACC ((.((((....)))).)) | -94.2 kJ/mol | 50.7 °C
31 | GGCACGCCGAAAGGCGCC (((..(((....)))))) | -27 kJ/mol | 40.3 °C
32 | GGCACGGGAAACCGTGTC (.(((((....))))).) | -145 kJ/mol | 59.2 °C
33 | GGCACTACGAAAGTAGCC (((..(((....)))))) | -49.6 kJ/mol | 39.3 °C
34 | GGCACTGCGAAAGCAGCC (((..(((....)))))) | -36.6 kJ/mol | 35.9 °C
35 | GGCACTGGAAACAGCACC ((..(((....)))..)) | -41.6 kJ/mol | 23.5 °C
36 | GGCACTGGAAACAGTGTC (.(((((....))))).) | -158 kJ/mol | 54.1 °C
37 | GGCAGAGCGAAAGCTGCC (((..(((....)))))) | -120 kJ/mol | 61.9 °C
38 | GGCAGCGAAAGCTAGGCC ((((((....)))..))) | -120 kJ/mol | 55.3 °C
39 | GGCAGCGAAAGCTGGGCC ((((((....)))..))) | -54.7 kJ/mol | 52 °C
40 | GGCAGCGAAAGCTGTGCC ((((((....)))..))) | -55.1 kJ/mol | 51 °C
41 | GGCAGCGGAAACACCGCC (((.(.(....).).))) | -46.3 kJ/mol | 34.9 °C
42 | GGCAGCGGAAACGCTACC ((.((((....)))).)) | -95.6 kJ/mol | 54 °C
43 | GGCAGGAAACTGCC (((((....))))) | -132 kJ/mol | 65.6 °C
44 | GGCAGGCCGAAAGGCGCC (((..(((....)))))) | -89.1 kJ/mol | 59.6 °C
45 | GGCAGTCGAAAGACGCC (((.(((....)))))) | -111 kJ/mol | 65 °C
46 | GGCAGTTCGAAAGAAGCC (((..(((....)))))) | -68.1 kJ/mol | 34.5 °C

Row | Sequence | folding enthalpy [1] | Tm [2]
47 | GGCATACGAAAGTACGCC (((.(((....))).))) | -134 kJ/mol | 51.8 °C
48 | GGCATAGGAAACTACGCC (((.(((....))).))) | -118 kJ/mol | 41.1 °C
49 | GGCATATCGAAAGATGCC (((..(((....)))))) | -121 kJ/mol | 50.1 °C
50 | GGCATCCGAAAGGAAGCC (((.(((....))).))) | -179 kJ/mol | 59.2 °C
51 | GGCATCGAAAGATCGCC ((((((....))).))) | -102 kJ/mol | 50.4 °C
52 | GGCATCGAAAGATCGGCC ((((((....)))..))) | -99 kJ/mol | 41.1 °C
53 | GGCATCGAAAGATGCGCC ((((((....)))..))) | -36.5 kJ/mol | 57.3 °C
54 | GGCATCGGAAACAACGCC (((.(.(....).).))) | -38.7 kJ/mol | 27.4 °C
55 | GGCATCGGAAACAATGCC (((((.(....).))))) | -127 kJ/mol | 46.7 °C
56 | GGCATCTCGAAAGAGGCC (((..(((....)))))) | -111 kJ/mol | 51.2 °C
57 | GGCATTGCGAAAGCAGCC (((..(((....)))))) | -68.8 kJ/mol | 50.7 °C
58 | GGCATTGGAAACGATGTC (.(((.(....).))).) | -108 kJ/mol | 35.1 °C
59 | GGCCAAGCGAAAGCTGCC (((..(((....)))))) | -90.8 kJ/mol | 54.3 °C
60 | GGCCACGAAAGTGAGCC ((((((....))).))) | -114 kJ/mol | 65.8 °C
61 | GGCCACGAAAGTGAGGCC ((((((....)))..))) | -113 kJ/mol | 58.3 °C
62 | GGCCACGAAAGTGCGCC ((((((....))).))) | -137 kJ/mol | 63.6 °C
63 | GGCCACGAAAGTGCTGCC ((((((....)))..))) | -85.4 kJ/mol | 48.8 °C
64 | GGCCACGGAAACATGGCC (((((.(....).))))) | -206 kJ/mol | 53.3 °C
65 | GGCCACGGAAACGCAGCC (((..((....))..))) | -85.7 kJ/mol | 39.5 °C
66 | GGCCAGAAATGGCC (((((....))))) | -121 kJ/mol | 67.5 °C
67 | GGCCAGCCGAAAGGCGCC (((..(((....)))))) | -56 kJ/mol | 55.1 °C
68 | GGCCAGGGAAACCTAGCC (((.(((....))).))) | -119 kJ/mol | 43.2 °C
69 | GGCCATCCGAAAGGAGCC (((..(((....)))))) | -83.9 kJ/mol | 42.8 °C

Row | Sequence | folding enthalpy [1] | Tm [2]
70 | GGCCATCGAAAGATTGCC (((.(((....))).))) | -110 kJ/mol | 49.3 °C
71 | GGCCATGGAAACACAGCC (((..((....))..))) | -56.5 kJ/mol | 27.6 °C
72 | GGCCATGGAAACATGACC ((.((((....)))).)) | -122 kJ/mol | 47.6 °C
73 | GGCCATGGAAACGTGGTC (.(((.(....).))).) | -139 kJ/mol | 45.2 °C
74 | GGCCCACCGAAAGGTGCC (((..(((....)))))) | -41.7 kJ/mol | 34.2 °C
75 | GGCCCACGAAAGTGAGCC (((.(((....))).))) | -170 kJ/mol | 60.8 °C
76 | GGCCCACGAAAGTGCGCC (((.(((....))).))) | -178 kJ/mol | 55.8 °C
77 | GGCCCCGAAAGGGAGCC ((((((....))).))) | -132 kJ/mol | 68.4 °C
78 | GGCCCCGAAAGGGGAGCC ((((((....)))..))) | -53.4 kJ/mol | 59.1 °C
79 | GGCCCCGAAAGGGTAGCC ((((((....)))..))) | -99.2 kJ/mol | 60.1 °C
80 | GGCCCCGAAAGGGTTGCC ((((((....)))..))) | -68.2 kJ/mol | 55.3 °C
81 | GGCCCCTCGAAAGAGGCC (((..(((....)))))) | -65.4 kJ/mol | 43.8 °C
82 | GGCCCGACGAAAGTCGCC (((..(((....)))))) | -34.5 kJ/mol | 35.2 °C
83 | GGCCCGGGAAACCGGGTC (.(((((....))))).) | -121 kJ/mol | 67.3 °C
84 | GGCCCTCCGAAAGGAGCC (((..(((....)))))) | -44.4 kJ/mol | 38.4 °C
85 | GGCCCTGGAAACAGAGCC (((.(((....))).))) | -172 kJ/mol | 48.7 °C
86 | GGCCCTGGAAACAGGGTC (.(((((....))))).) | -151 kJ/mol | 58.9 °C
87 | GGCCCTGGAAACGGGGCC (((((.(....).))))) | -131 kJ/mol | 67.5 °C
88 | GGCCGACGAAAGTCTGCC (((.(((....))).))) | -214 kJ/mol | 56.2 °C
89 | GGCCGAGGAAACCCGACC ((.((.(....).)).)) | -104 kJ/mol | 34 °C
90 | GGCCGATCGAAAGATGCC (((..(((....)))))) | -105 kJ/mol | 38.9 °C
91 | GGCCGCGAAAGCGCTGCC ((((((....)))..))) | -77.7 kJ/mol | 56.5 °C
